# Measurements collected from several papers.
# Compare with care: the assays were run in different laboratories.
# Faah: Fatty-acid amide hydrolase 1 (Faah, Rattus norvegicus, UniProt P97612)
# PRMT3: Protein arginine N-methyltransferase 3 (PRMT3, Homo sapiens, UniProt O60678)
# MAOA: Amine oxidase [flavin-containing] A (MAOA, Homo sapiens, UniProt P21397)
# Tspo: Translocator protein (Tspo, Rattus norvegicus, UniProt P16257)
# GSR: Glutathione reductase, mitochondrial (GSR, Homo sapiens, UniProt P00390)
# LDHA: L-lactate dehydrogenase A chain (LDHA, Homo sapiens, UniProt P00338)
# Rps6ka1: Ribosomal protein S6 kinase alpha-1 (Rps6ka1, Rattus norvegicus, UniProt Q63531)
# VIPR1: Vasoactive intestinal polypeptide receptor 1 (VIPR1, Homo sapiens, UniProt P32241)
SMILES,target,test,conditions,inhibition [%]
Cc1ccc2c(ccn2CCC2CCN(C(=O)OC(C(F)(F)F)C(F)(F)F)CC2)c1,Faah,"enzyme activity, inhibitor",10 µM,36
N=C(NCCCSC[C@H]1O[C@@H](n2cnc3c(NCCCc4ccccc4)ncnc32)[C@H](O)[C@@H]1O)NC1CCCCC1,PRMT3,"enzyme activity, inhibitor, fluorescence",10 µM,-5.11
Cc1cc([N+](=O)[O-])ccc1NC(=O)c1ccc2c(c1)OCO2,MAOA,"enzyme activity, inhibitor","1 µM, 20 min",7
N=C(NCCCO)NCCCSC[C@H]1O[C@@H](n2cnc3c(NCCCc4ccccc4)ncnc32)[C@H](O)[C@@H]1O,PRMT3,"enzyme activity, inhibitor, fluorescence",10 µM,7.1
O=C(Nc1ccc(C(F)(F)F)cc1)c1cc(Cl)ccc1O,MAOA,"enzyme activity, inhibitor","1 µM, 20 min",82
CCCNc1nc2ccccc2n1Cc1ccc(Cl)cc1,Tspo,cell-free assay,10 µM,49.2
CNC(=O)[C@@]12C[C@@H]1[C@@H](n1cnc3c(NC)nc(C#Cc4ccc(Cl)s4)nc31)[C@H](O)[C@@H]2O,Tspo,"ligand displacement, radioligand",10 µM,60 to 70
CC[C@H](C)[C@H](NC(=O)[C@H](CCC(N)=O)NC(=O)[C@H](CC(C)C)NC(=O)[C@H](CCSC)NC(=O)[C@H](CCCCN)NC(=O)[C@H](CO)NC(=O)[C@H](CO)NC(=O)[C@H](CCSC)NC(=O)[C@H](CC(C)C)NC(=O)[C@H](CC(N)=O)NC(=O)[C@@H](NC(=O)[C@@H](NC(=O)[C@H](CO)NC(=O)[C@H](CC(C)C)NC(=O)[C@H](CS)NC(=O)[C@H](CCCNC(=N)N)NC(=O)[C@H](CC(=O)O)NC(=O)[C@H](Cc1c[nH]c2ccccc12)NC(=O)[C@H](Cc1ccccc1)NC(=O)[C@H](C)NC(=O)[C@H](CCC(=O)O)NC(=O)[C@@H](N)CCCCN)C(C)C)[C@@H](C)CC)C(=O)N[C@@H](CC(N)=O)C(=O)N[C@@H](C)C(=O)O,"Cyclin-dependent kinase 5, with p25 (CDK5, Homo sapiens, UniProt Q00535)","enzyme activity, inhibitor, radiometric",1 µM,0
COc1ccc2c(c1)[C@H](NCCC(C)C)C[C@H]2c1ccc(Cl)c(Cl)c1 (relative stereo),GSR,"enzyme activity, inhibitor",25 µM,< 12
CCN(CC)c1ccc(C2Nc3ccc(C(=O)c4ccccc4)cc3NC3=C2C(=O)CC(C)(C)C3)cc1 (stereo not shown),"Alpha-1A adrenergic receptor (ADRA1A, Homo sapiens, UniProt P35348)","ligand displacement, radioligand",10 µM,17
O=C(Nc1ccc(OC(F)(F)F)cc1)c1cc(Cl)ccc1O,MAOA,"enzyme activity, inhibitor","1 µM, 20 min",74
COC(=O)CN=c1scc(-c2ccccc2)n1-c1ccccc1OC,LDHA,"enzyme activity, inhibitor, fluorescence","100 µM, pH 7.2",48
Nc1ncnc2c1ncn2[C@@H]1O[C@H](CSCCNC(=O)NCc2ccccc2)[C@@H](O)[C@H]1O,PRMT3,"enzyme activity, inhibitor, radiometric",10 µM,> 95
COC(=O)CN=c1scc(-c2ccccc2)n1-c1ccc(C)cc1,LDHA,"enzyme activity, inhibitor, fluorescence","100 µM, pH 7.2",52
O=C(Nc1ccc([N+](=O)[O-])cc1Cl)c1ccc2c(c1)OCO2,MAOA,"enzyme activity, inhibitor","1 µM, 20 min",9
Oc1cccc(Nc2nc(-c3ccc(F)cc3F)cs2)c1,"Histamine H2 receptor (HRH2, Homo sapiens, UniProt P25021)",cell-free assay,10 µM,-33.9
COC(=O)CN=c1scc(-c2ccccc2)n1-c1ccc(OC)cc1,LDHA,"enzyme activity, inhibitor, fluorescence","100 µM, pH 7.2",49
CNC(=O)c1cc(Oc2ccc(NC(=O)Nc3ccc(Cl)c(C(F)(F)F)c3)cc2)ccn1,Rps6ka1,"enzyme activity, inhibitor",10 µM,19
CC1=C(C(=O)Nc2ccc([N+](=O)[O-])cc2Cl)Cc2ccccc21,MAOA,"enzyme activity, inhibitor","1 µM, 20 min",-3
N=C(NCCCSC[C@H]1O[C@@H](n2cnc3c(NCCCc4ccccc4)ncnc32)[C@H](O)[C@@H]1O)NC1CCC1,PRMT3,"enzyme activity, inhibitor, fluorescence",10 µM,-37.6
CN1CC(Oc2cnc(C#N)cc2-c2ccn3nc(NC(=O)C4CC4)cc3c2)C1,"Cyclin-dependent kinase-like 2 (CDKL2, Homo sapiens, UniProt Q92772)","enzyme activity, inhibitor",1 µM,-18
N=C(NCCCSC[C@H]1O[C@@H](n2cnc3c(NCCCc4ccccc4)ncnc32)[C@H](O)[C@@H]1O)NC1CCCC1,PRMT3,"enzyme activity, inhibitor, fluorescence",10 µM,-23.3
COc1cc(/C=C/C(=O)N2CCc3ccccc3C2)ccc1OCc1ccccc1,MAOA,"enzyme activity, inhibitor, fluorescence",62.5 µM,20.6
O=C(c1ccc(Cl)cc1)N(Cc1ccccc1)C1CCCCC1,"Kappa-type opioid receptor (Oprk1, Rattus norvegicus, UniProt P34975)","ligand displacement, radioligand",10 µM,82
O=C(Nc1ccccc1)c1ccccc1O,MAOA,"enzyme activity, inhibitor","1 µM, 20 min",28
Cc1ccc(Nc2nccc(N(C)c3ccc4c(C)n(C)nc4c3)n2)cc1S(N)(=O)=O,Rps6ka1,"enzyme activity, inhibitor",0.3 µM,27
N#Cc1ccc2c(ccn2CCC2CCN(C(=O)OC(C(F)(F)F)C(F)(F)F)CC2)c1,Faah,"enzyme activity, inhibitor",10 µM,45
CCN(c1cc(C#CCN2CCOCC2)cc(C(=O)NCc2c(C)cc(C)[nH]c2=O)c1C)[C@H]1CC[C@H](N(C)CCOC)CC1,PRMT3,"enzyme activity, inhibitor",1 µM,10
N=C(NCCCSC[C@H]1O[C@@H](n2cnc3c(NCCCc4ccccc4)ncnc32)[C@H](O)[C@@H]1O)NCC1CCC1,PRMT3,"enzyme activity, inhibitor, fluorescence",10 µM,0
Cc1ccc(C(=O)Nc2ccc([N+](=O)[O-])cc2C(F)(F)F)cc1,MAOA,"enzyme activity, inhibitor","1 µM, 20 min",10
O=C1N=C(N2CCCCN2)S/C1=C\c1ccc(F)cc1O,VIPR1,"ligand displacement, radioligand",10 µM,11
N#Cc1cc(Cn2c(N3CCCC3)nc3ccccc32)ccc1F,Tspo,cell-free assay,10 µM,76.7
N=C(NCCCN)NCCCSC[C@H]1O[C@@H](n2cnc3c(NCCCc4ccccc4)ncnc32)[C@H](O)[C@@H]1O,PRMT3,"enzyme activity, inhibitor, fluorescence",10 µM,1.09
COc1ccc(CN[C@@H]2C[C@@H](c3ccc(Cl)c(Cl)c3)c3ccccc32)cc1 (relative stereo),GSR,"enzyme activity, inhibitor",25 µM,< 12
N=C(NCCCSC[C@H]1O[C@@H](n2cnc3c(NCCCc4ccccc4)ncnc32)[C@H](O)[C@@H]1O)NCCCc1ccccc1,PRMT3,"enzyme activity, inhibitor, fluorescence",10 µM,10.4
O=C(Nc1ccc([N+](=O)[O-])cc1[N+](=O)[O-])c1ccccc1O,MAOA,"enzyme activity, inhibitor","1 µM, 20 min",49
COc1cc(NC(C)=O)c(Cl)cc1C(=O)Nc1nccs1,VIPR1,cell-free assay,10 µM,-13.5
